Assays:
[1] = molecular target: T1, Phosphodiesterase 4 (Homo sapiens, UniProt P27815+Q08499+Q07343+Q08493); assay: In vitro inhibition of PDE-IV isolated from guinea pig ventricle at 10 uM.; assay type: protein assay; details: Cavia porcellus, target entry is the homologue from another species
[2] = molecular target: T2, Phosphodiesterase 3 (Homo sapiens, UniProt Q14432+Q13370); assay: Percentage inhibition against PDE-III (phosphodiesterase III) in guinea pig ventricle at 10 uM; assay type: protein assay; details: Cavia porcellus, target entry is the homologue from another species
[3] = molecular target: T1, Phosphodiesterase 4; assay: In vitro inhibition of PDE-IV isolated from guinea pig ventricle.; assay type: protein assay, Cavia porcellus; details: target entry is the homologue from another species
Summary of the method: (§1)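 PDE III and PDE IV were each prepared from guinea pig ventricle by anion-exchange chromatography. Activity was measured by the boronate column method with 1 μM cAMP as substrate.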

[4] = molecular target: T2, Phosphodiesterase 3; assay: Percent inhibition of PDE 3 (phosphodiesterase III) from guinea pig ventricle at 10 uM (or 100 uM); assay type: protein assay; details: Cavia porcellus, target entry is the homologue from another species
[5] = molecular target: T2, Phosphodiesterase 3; assay: Relative positive inotropic activity (ED50) and PDE 3 inhibition (IC50); assay type: protein assay; details: Cavia porcellus
[6] = molecular target: T1, Phosphodiesterase 4; assay: In vitro inhibition of PDE-IV isolated from guinea pig ventricle at 100 uM.; assay type: protein assay; details: Cavia porcellus, target entry is the homologue from another species
[7] = molecular target: T2, Phosphodiesterase 3; assay: Inhibition of PDE 3 (phosphodiesterase III) from guinea pig ventricle; assay type: protein assay, Cavia porcellus; details: target entry is the homologue from another species; summary of the method: as §1
[8] = molecular target: T2, Phosphodiesterase 3; assay: Effective dose against PDE-III for increase in contractility following administration to anaesthetised dogs; details: Canis lupus familiaris; target entry is the homologue from another species
[9] = molecular target: cGMP-specific 3',5'-cyclic phosphodiesterase (Homo sapiens) (UniProt O76074); assay: In vitro inhibition of PDE-V isolated from porcine pulmonary artery at 10 uM.; details: Sus scrofa, target entry is the homologue from another species
[10] = test system: cGMP-specific 3',5'-cyclic phosphodiesterase (Sus scrofa); assay: In vitro inhibition of PDE-V isolated from porcine pulmonary artery at 100 uM.
[11] = molecular target: T1, Phosphodiesterase 4; assay: In vitro inhibition of PDE-IV isolated from guinea pig ventricle; Not determined.; assay type: protein assay; details: Cavia porcellus; target entry is the homologue from another species; concentration not given here; summary of the method: as §1

inhibition [1] | inhibition [2] | IC50 [3] | Structure (SMILES) | also measured
23% | 15% | – | CCOc1ccccc1-c1nc2ccc[nH]c-2n1 | –
– | 0% | 6 µM | CCCCCOc1ccccc1-c1nc2ccc[nH]c-2n1 | –
– | 0% | 11 µM | CCCOc1ccccc1-c1nc2ccc[nH]c-2n1 | –
– | 15% | 37 µM | c1c[nH]c2nc(-c3ccccc3OCC3CC3)nc-2c1 | –
13% | 14% | – | CCCOc1ccccc1-c1nc2[nH]nnc2c(=O)[nH]1 | –
– | – | 3 µM | CC(C)COc1ccccc1-c1nc2ccc[nH]c-2n1 | –
50% | 20% | – | CCCCCOc1ccccc1-c1nc2cc[nH]cc-2n1 | –
16% | 2% | – | CCCOc1ccccc1-c1cn2cccnc2n1 | –
– | – | – | COc1cc([S+](C)[O-])ccc1-c1nc2cnccc2[nH]1 (stereo not given) [ISOMAZOLE] | inhibition [4]: 23%; Ratio [5]: 1.4; inhibition [6]: 2%; IC50 [7]: 42 µM; ED50 [8]: 0.03 mg/kg
– | 12% | 19 µM | c1c[nH]c2nc(-c3ccccc3OC3CCCC3)nc-2c1 | –
– | 0% | 16 µM | CCCCCCOc1ccccc1-c1nc2ccc[nH]c-2n1 | –
– | – | – | CC1(C)C(=O)Nc2ccc(C3=NNC(=O)CC3)cc21 [INDOLIDAN] | Ratio [5]: 0.01; IC50 [7]: 0.08 µM; ED50 [8]: 0.007 mg/kg
4% | 0% | – | O=[N+]([O-])c1ccccc1-c1nc2ccc[nH]c-2n1 | inhibition [9]: 13%
0% | 15% | – | Oc1ccccc1-c1nc2ccc[nH]c-2n1 | –
7% | 8% | – | CN(C)CCCOc1ccccc1-c1nc2ccc[nH]c-2n1 | inhibition [10]: 47%
11% | 0% | – | CCCNc1ccccc1-c1nc2ccc[nH]c-2n1 | –
– | 7% | 9 µM | ClCCCOc1ccccc1-c1nc2ccc[nH]c-2n1 | –
30% | 0% | – | OCCCOc1ccccc1-c1nc2ccc[nH]c-2n1 | –
– | 0% | 6 µM | CCCCOc1ccccc1-c1nc2ccc[nH]c-2n1 | –
– | – | – | O=C1CCC(c2ccc(-n3ccnc3)cc2)=NN1 | ED50 [8]: 0.05 mg/kg
21% | 0% | – | CCCSc1ccccc1-c1nc2ccc[nH]c-2n1 | –
0% | 0% | – | CC(C)(C)Oc1ccccc1-c1nc2ccc[nH]c-2n1 | inhibition [9]: 29%
– | – | – | COc1cc([S+](C)[O-])ccc1-c1nc2cccnc2[nH]1 (stereo not given) | inhibition [4]: 2%; ED50 [8]: 0.3 mg/kg
– | – | – | Cc1[nH]c(=O)c(C#N)cc1-c1ccncc1 | ED50 [8]: 0.037 mg/kg
20% | 6% | – | COc1ccccc1-c1nc2cc[nH]cc-2n1 | –
5% | 0% | – | CNCCCOc1ccccc1-c1nc2ccc[nH]c-2n1 | inhibition [9]: 12%
0% | 2% | – | CC(=O)Oc1ccccc1-c1nc2ccc[nH]c-2n1 | –
– | 0% | 8 µM | c1ccc(COc2ccccc2-c2nc3ccc[nH]c-3n2)cc1 | –
– | 13% | – | COc1ccccc1-c1nc2ccc[nH]c-2n1 | inhibition [11]: 1%
14% | 2% | – | OCCOc1ccccc1-c1nc2ccc[nH]c-2n1 | –
